We go through 20 compounds from paper PMC6682128 (ACS Omega, 2019).

The nature of this data set: Cytotoxicity assay. It is filed as cell-based. As to conditions: human. In a few lines:
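Replicon cells (Huh5-2, Huh7.5-3a or Huh7.5-4a) were seeded at 10^4 per well and grown 24 h in complete DMEM. They were then exposed for three days to serial dilutions of test compound or DMSO solvent. Lysates were assayed for ATP by chemiluminescence, normalised to Bradford total protein. CC50 was obtained by nonlinear regression against log concentration.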
The CC50 is the concentration giving 50% cytotoxicity. `CCOC(=O)N[C@@H](C(=O)N1CCC[C@@H]1C(=O)Nc1cccc(C#CC#Cc2cccc(NC(=O)[C@H]3CCCN3C(=O)[C@H](NC(=O)OCC)C(C)C)c2)c1)C(C)C` [2k, Diethyl((2R,2′R)-((2R,2′R)-(((buta-1,3-diyne-1,4-diylbis(3,1-phenylene))bis(azanediyl))bis(carbonyl))bis(pyrrolidine-2,1-diyl))bis(3-methyl-1-oxobutane-1,2-diyl))dicarbamate] came in with a 50% cytotoxic concentration (CC50) at 3 days greater than 10 µM.

`CCOC(=O)N[C@H](C(=O)N1CCC[C@H]1C(=O)Nc1cccc(C#CC#Cc2cccc(NC(=O)[C@@H]3CCCN3C(=O)[C@@H](NC(=O)OCC)[C@@H](C)CC)c2)c1)[C@H](C)CC` [2h, Ethyl((2S,3S)-1-((S)-2-((3-((3-((S)-1-((ethoxycarbonyl)-L-alloisoleucyl)pyrrolidine-2-carboxamido)phenyl)buta-1,3-diyn-1-yl)phenyl)carbamoyl)pyrrolidin-1-yl)-3-methyl-1-oxopentan-2-yl)carbamate] displayed a cytotoxic concentration (CC50) at 3 days greater than 200 µM.

The compound `CCCCOC(=O)N[C@@H](CC(C)C)C(=O)N1CCC[C@H]1C(=O)Nc1ccc(C#CC#Cc2ccc(NC(=O)[C@@H]3CCCN3C(=O)[C@H](CC(C)C)NC(=O)OCCCC)cc2)cc1` [1g, Dibutyl((2S,2′S)-((2S,2′S)-(((buta-1,3-diyne-1,4-diylbis(4,1-phenylene))bis(azanediyl))bis(carbonyl))bis(pyrrolidine-2,1-diyl))bis(4-methyl-1-oxopentane-1,2-diyl))dicarbamate] displayed a half-maximal cytotoxic concentration (CC50) at 3 days greater than 10 µM.

For the compound `CCOC(=O)N[C@@H](CC(C)C)C(=O)N1CCC[C@@H]1C(=O)Nc1ccc(C#CC#Cc2ccc(NC(=O)[C@H]3CCCN3C(=O)[C@H](CC(C)C)NC(=O)OCC)cc2)cc1` [1l, Diethyl((2S,2′S)-((2R,2′R)-(((buta-1,3-diyne-1,4-diylbis(4,1-phenylene))bis(azanediyl))bis(carbonyl))bis(pyrrolidine-2,1-diyl))bis(4-methyl-1-oxopentane-1,2-diyl))dicarbamate], the CC50 at 3 days is greater than 10 µM.

`COC(=O)N[C@@H](CC(C)C)C(=O)N1CCC[C@H]1C(=O)Nc1cccc(C#CC#Cc2cccc(NC(=O)[C@@H]3CCCN3C(=O)[C@H](CC(C)C)NC(=O)OC)c2)c1` [2o, Dimethyl((2S,2′S)-((2S,2′S)-(((buta-1,3-diyne-1,4-diylbis(3,1-phenylene))bis(azanediyl))bis(carbonyl))bis(pyrrolidine-2,1-diyl))bis(4-methyl-1-oxopentane-1,2-diyl))dicarbamate]: the CC50 at 3 days was greater than 20 µM.

In turn, `CCCCOC(=O)N[C@@H](CC(C)C)C(=O)N1CCC[C@H]1C(=O)Nc1cccc(C#CC#Cc2cccc(NC(=O)[C@@H]3CCCN3C(=O)[C@H](CC(C)C)NC(=O)OCCCC)c2)c1` [2g, Dibutyl((2S,2′S)-((2S,2′S)-(((buta-1,3-diyne-1,4-diylbis(3,1-phenylene))bis(azanediyl))bis(carbonyl))bis(pyrrolidine-2,1-diyl))bis(4-methyl-1-oxopentane-1,2-diyl))dicarbamate] returned a CC50 at 3 days greater than 10 µM.

On to `CCOC(=O)N[C@H](CC(C)C)C(=O)N1CCC[C@@H]1C(=O)Nc1ccc(C#CC#Cc2ccc(NC(=O)[C@H]3CCCN3C(=O)[C@@H](CC(C)C)NC(=O)OCC)cc2)cc1` [1m, Diethyl((2R,2′R)-((2R,2′R)-(((buta-1,3-diyne-1,4-diylbis(4,1-phenylene))bis(azanediyl))bis(carbonyl))bis(pyrrolidine-2,1-diyl))bis(4-methyl-1-oxopentane-1,2-diyl))dicarbamate], for which the CC50 at 3 days was greater than 10 µM.

As for `CCOC(=O)N[C@@H](C(=O)N1CCC[C@@H]1C(=O)Nc1ccc(C#CC#Cc2ccc(NC(=O)[C@H]3CCCN3C(=O)[C@H](NC(=O)OCC)C(C)C)cc2)cc1)C(C)C` [1k, Diethyl((2R,2′R)-((2R,2′R)-(((buta-1,3-diyne-1,4-diylbis(4,1-phenylene))bis(azanediyl))bis(carbonyl))bis(pyrrolidine-2,1-diyl))bis(3-methyl-1-oxobutane-1,2-diyl))dicarbamate], the half-maximal cytotoxic concentration (CC50) at 3 days was greater than 10 µM.

For `CC(C)COC(=O)N[C@H](C(=O)N1CCC[C@H]1C(=O)Nc1cccc(C#CC#Cc2cccc(NC(=O)[C@@H]3CCCN3C(=O)[C@@H](NC(=O)OCC(C)C)C(C)C)c2)c1)C(C)C` [2d, Diisobutyl((2S,2′S)-((2S,2′S)-(((buta-1,3-diyne-1,4-diylbis(3,1-phenylene))bis(azanediyl))bis(carbonyl))bis(pyrrolidine-2,1-diyl))bis(3-methyl-1-oxobutane-1,2-diyl))dicarbamate], the 50% cytotoxic concentration (CC50) at 3 days was greater than 20 µM.

`CC(C)C[C@H](NC(=O)OCc1ccccc1)C(=O)N1CCC[C@H]1C(=O)Nc1ccc(C#CC#Cc2ccc(NC(=O)[C@@H]3CCCN3C(=O)[C@H](CC(C)C)NC(=O)OCc3ccccc3)cc2)cc1` [1o, Dibenzyl((2S,2′S)-((2S,2′S)-(((buta-1,3-diyne-1,4-diylbis(4,1-phenylene))bis(azanediyl))bis(carbonyl))bis(pyrrolidine-2,1-diyl))bis(4-methyl-1-oxopentane-1,2-diyl))dicarbamate] displayed a 50% cytotoxic concentration (CC50) at 3 days greater than 10 µM.

In turn, `CCOC(=O)N[C@H](C(=O)N1CCC[C@@H]1C(=O)Nc1cccc(C#CC#Cc2cccc(NC(=O)[C@H]3CCCN3C(=O)[C@@H](NC(=O)OCC)C(C)C)c2)c1)C(C)C` [2j, Diethyl((2S,2′S)-((2R,2′R)-(((buta-1,3-diyne-1,4-diylbis(3,1-phenylene))bis(azanediyl))bis(carbonyl))bis(pyrrolidine-2,1-diyl))bis(3-methyl-1-oxobutane-1,2-diyl))dicarbamate] yielded a CC50 at 3 days greater than 10 µM.

The compound `CCCCOC(=O)N[C@H](C(=O)N1CCC[C@H]1C(=O)Nc1cccc(C#CC#Cc2cccc(NC(=O)[C@@H]3CCCN3C(=O)[C@@H](NC(=O)OCCCC)C(C)C)c2)c1)C(C)C` [2c, Dibutyl((2S,2′S)-((2S,2′S)-(((buta-1,3-diyne-1,4-diylbis(3,1-phenylene))bis(azanediyl))bis(carbonyl))bis(pyrrolidine-2,1-diyl))bis(3-methyl-1-oxobutane-1,2-diyl))dicarbamate] returned a 50% cytotoxic concentration (CC50) at 3 days greater than 10 µM.

With `CCOC(=O)N[C@H](CC(C)C)C(=O)N1CCC[C@@H]1C(=O)Nc1cccc(C#CC#Cc2cccc(NC(=O)[C@H]3CCCN3C(=O)[C@@H](CC(C)C)NC(=O)OCC)c2)c1` [2m, Diethyl((2R,2′R)-((2R,2′R)-(((buta-1,3-diyne-1,4-diylbis(3,1-phenylene))bis(azanediyl))bis(carbonyl))bis(pyrrolidine-2,1-diyl))bis(4-methyl-1-oxopentane-1,2-diyl))dicarbamate], the CC50 at 3 days is greater than 10 µM.

`CCOC(=O)N[C@H](C(=O)N1CCC[C@H]1C(=O)Nc1ccc(C#CC#Cc2ccc(NC(=O)[C@@H]3CCCN3C(=O)[C@@H](NC(=O)OCC)C(C)CC)cc2)cc1)C(C)CC` (stereo partly drawn) [1h, Diethyl((2S,2′S)-((2S,2′S)-(((buta-1,3-diyne-1,4-diylbis(4,1-phenylene))bis(azanediyl))bis(carbonyl))bis(pyrrolidine-2,1-diyl))bis(3-methyl-1-oxopentane-1,2-diyl))dicarbamate] had a CC50 at 3 days greater than 10 µM.

`CCC(C)[C@H](NC(=O)OCc1ccccc1)C(=O)N1CCC[C@H]1C(=O)Nc1ccc(C#CC#Cc2ccc(NC(=O)[C@@H]3CCCN3C(=O)[C@@H](NC(=O)OCc3ccccc3)C(C)CC)cc2)cc1` (stereo partly drawn) [1p, Dibenzyl((2S,2′S)-((2S,2′S)-(((buta-1,3-diyne-1,4-diylbis(4,1-phenylene))bis(azanediyl))bis(carbonyl))bis(pyrrolidine-2,1-diyl))bis(3-methyl-1-oxopentane-1,2-diyl))dicarbamate]: the CC50 at 3 days was greater than 10 µM.

With `CCOC(=O)N[C@@H](C(=O)N1CCC[C@H]1C(=O)Nc1ccc(C#CC#Cc2ccc(NC(=O)[C@@H]3CCCN3C(=O)[C@H](NC(=O)OCC)C(C)C)cc2)cc1)C(C)C` [1n, Diethyl((2R,2′R)-((2S,2′S)-(((buta-1,3-diyne-1,4-diylbis(4,1-phenylene))bis(azanediyl))bis(carbonyl))bis(pyrrolidine-2,1-diyl))bis(3-methyl-1-oxobutane-1,2-diyl))dicarbamate], the 50% cytotoxic concentration (CC50) at 3 days amounted to 70.6 µM.

In turn, `CCCCOC(=O)N[C@H](C(=O)N1CCC[C@H]1C(=O)Nc1ccc(C#CC#Cc2ccc(NC(=O)[C@@H]3CCCN3C(=O)[C@@H](NC(=O)OCCCC)C(C)C)cc2)cc1)C(C)C` [1c, Dibutyl((2S,2′S)-((2S,2′S)-(((buta-1,3-diyne-1,4-diylbis(4,1-phenylene))bis(azanediyl))bis(carbonyl))bis(pyrrolidine-2,1-diyl))bis(3-methyl-1-oxobutane-1,2-diyl))dicarbamate] registered a CC50 at 3 days greater than 20 µM.

Take `CCOC(=O)N[C@H](C(=O)N1CCC[C@H]1C(=O)Nc1cccc(C#CC#Cc2cccc(NC(=O)[C@@H]3CCCN3C(=O)[C@@H](NC(=O)OCC)C(C)C)c2)c1)C(C)C` [2b, Diethyl((2S,2′S)-((2S,2′S)-(((buta-1,3-diyne-1,4-diylbis(3,1-phenylene))bis(azanediyl))bis(carbonyl))bis(pyrrolidine-2,1-diyl))bis(3-methyl-1-oxobutane-1,2-diyl))dicarbamate]: the CC50 at 3 days is greater than 200 µM.

In the case of `CCCCOC(=O)N[C@H](C(=O)N1CCC[C@H]1C(=O)Nc1ccc(C#CC#Cc2ccc(NC(=O)[C@@H]3CCCN3C(=O)[C@@H](NC(=O)OCCCC)C(C)CC)cc2)cc1)C(C)CC` (stereo partly drawn) [1i, Dibutyl((2S,2′S)-((2S,2′S)-(((buta-1,3-diyne-1,4-diylbis(4,1-phenylene))bis(azanediyl))bis(carbonyl))bis(pyrrolidine-2,1-diyl))bis(3-methyl-1-oxopentane-1,2-diyl))dicarbamate], the cytotoxic concentration (CC50) at 3 days is greater than 10 µM.

In the case of `CC(C)COC(=O)N[C@H](C(=O)N1CCC[C@H]1C(=O)Nc1ccc(C#CC#Cc2ccc(NC(=O)[C@@H]3CCCN3C(=O)[C@@H](NC(=O)OCC(C)C)C(C)C)cc2)cc1)C(C)C` [1d, Diisobutyl((2S,2′S)-((2S,2′S)-(((buta-1,3-diyne-1,4-diylbis(4,1-phenylene))bis(azanediyl))bis(carbonyl))bis(pyrrolidine-2,1-diyl))bis(3-methyl-1-oxobutane-1,2-diyl))dicarbamate], the CC50 at 3 days was greater than 10 µM.
